Laboratory results taken from ChEMBL document CHEMBL2390886, “Guaifenesin derivatives promote neurite outgrowth and protect diabetic mice from neuropathy” (J Med Chem, 2013).
Calls of active or inactive are those of the source. The rule behind the calls is not given here.

Assays:
[1] = AUC (0 to t) in streptozotocin-induced C57BL/6J mouse diabetic neuropathy model at 10 mg/kg, po by LC-MS/MS analysis; assay type: ADME, organism-based; set-up: dose 10 mg/kg, route oral; conditions: in vivo
How it was run: (§1)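 Single oral dose […] given to control and STZ-diabetic mice; plasma analysed by LC−MS/MS. Samples vortexed 2 min, centrifuged, organic layer dried under N2 at room temperature and reconstituted in 0.2% TFA in MeOH/water 20:80. Standards 20–100 000 nM in water; internal standard response variable, not used for quantification.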

[2] = Cmax in C57BL/6J mouse at 10 mg/kg, po by LC-MS/MS analysis; assay type: ADME, organism-based; set-up: dose 10 mg/kg, route oral; conditions: in vivo; how it was run: as §1
Mus musculus [3] = experiment: Antidiabetic activity in streptozotocin-induced C57BL/6J mouse diabetic neuropathy model assessed as effect on weight loss at 1 to 10 mg/kg/day, po administered 6 days per week for 4 weeks; assay type: functional, organism-based
How it was run: (§2)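 Type 1 diabetes induced in fasted mice by ip STZ 90 mg/kg in sterile citrate buffer on 2 consecutive days, confirmed 4 days later and at study end by tail-prick blood glucose (reflectance meter). Compound or vehicle (water) by oral gavage 6 days/week from diabetes onset for 4 weeks. Body weight, glucose, and sciatic MNCV recorded. MNCV taken at 37 °C under isoflurane, stimulating at sciatic notch and Achilles tendon (5 V, 0.05 ms square wave), recording in ipsilateral paw interosseus muscles. n = 10−12/group; mean ± SEM; one-way ANOVA with Dunnett's test.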

[4] = Metabolic stability in human liver microsomes assessed as compound remaining at 2 uM after 1 hr by LC-MS/MS analysis; assay type: ADME, Microsome; conditions: read-out: Stability
How it was run: (§3)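 2 μM compound incubated with mouse or human liver microsomes plus excess NADPH at 37 °C in a shaking water bath for 0 and 60 min (n = 6). Quenched with 2 volumes acetonitrile, centrifuged, supernatant diluted 1:1 with water, analysed by LC−MS/MS as % remaining. Propranolol control.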

Mus musculus [5] = experiment: Antidiabetic activity in streptozotocin-induced C57BL/6J mouse diabetic neuropathy model assessed as effect on hyperglycemia at 1 to 10 mg/kg/day, po administered 6 days per week for 4 weeks; assay type: functional, organism-based; how it was run: as §2
[6] = Tmax in C57BL/6J mouse at 10 mg/kg, po by LC-MS/MS analysis; assay type: ADME, organism-based; set-up: dose 10 mg/kg, route oral; conditions: in vivo; how it was run: as §1
[7] = Tmax in streptozotocin-induced C57BL/6J mouse diabetic neuropathy model at 10 mg/kg, po by LC-MS/MS analysis; assay type: ADME, organism-based; set-up: dose 10 mg/kg, route oral; conditions: in vivo; how it was run: as §1
Mus musculus [8] = experiment: Neuroprotective activity in streptozotocin-induced C57BL/6J mouse diabetic neuropathy model assessed as prevention of motor neuron conduction velocity slowing at 1 to 10 mg/kg/day, po administered 6 days per week for 4 weeks; assay type: functional, organism-based; how it was run: as §2
[9] = Metabolic stability in mouse liver microsomes assessed as compound remaining at 2 uM after 1 hr by LC-MS/MS analysis; assay type: ADME, Microsome; conditions: read-out: Stability; how it was run: as §3
[10] = Permeability of the compound after 5 hrs by PAMPA; assay type: ADME; conditions: read-out: permeability
How it was run: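 Precoated PAMPA plate warmed to room temperature. Donor: 25 μM compound in 5% DMSO/PBS; acceptor: 5% DMSO/PBS. Incubated 5 h at 25 °C in water bath. Donor and acceptor samples quantified by LC−MS/MS against calibration standards; mass retention also determined. Propranolol control.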

[11] = Cmax in streptozotocin-induced C57BL/6J mouse diabetic neuropathy model at 10 mg/kg, po by LC-MS/MS analysis; assay type: ADME, organism-based; set-up: dose 10 mg/kg, route oral; conditions: in vivo; how it was run: as §1
DRG neuron [12] = experiment: Neuroprotective activity in Sprague-Dawley rat DRG neurons assessed as enhancement of neurite outgrowth at 0.01 uM after 24 hrs by confocal microscopic analysis; assay type: functional
How it was run: (§4)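 Dissociated DRG neurons from adult male Sprague−Dawley rats cultured in defined medium with compound for 24 h. DIC images by confocal microscopy. Total neurite length per cell scored with Weibel-grid morphometry as intersects per cell, compared with control neurons of the same preparation. n = 6 replicate cultures; mean ± SEM; one-way ANOVA with Tukey's test.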

[13] = AUC (0 to t) in C57BL/6J mouse at 10 mg/kg, po by LC-MS/MS analysis; assay type: ADME, organism-based; set-up: dose 10 mg/kg, route oral; conditions: plasma; how it was run: as §1
Mus musculus [14] = experiment: Toxicity in C57BL/6J mouse assessed as unusual behavior at 10 to 100 mg/kg/day, po administered 6 days per week for 4 weeks; assay type: organism-based; set-up: route oral; conditions: in vivo
Mus musculus [15] = experiment: Antidiabetic activity in streptozotocin-induced C57BL/6J mouse diabetic neuropathy model assessed as effect on hyperglycemia at 10 to 100 mg/kg/day, po administered 6 days per week for 4 weeks; assay type: functional, organism-based; how it was run: as §2
Mus musculus [16] = experiment: Antidiabetic activity in streptozotocin-induced C57BL/6J mouse diabetic neuropathy model assessed as effect on weight loss at 10 to 100 mg/kg/day, po administered 6 days per week for 4 weeks; assay type: functional, organism-based; how it was run: as §2
DRG neuron [17] = experiment: Neuroprotective activity in Sprague-Dawley rat DRG neurons assessed as enhancement of neurite outgrowth at >10 nM after 24 hrs by confocal microscopic analysis; assay type: functional; how it was run: as §4
Mus musculus [18] = experiment: Toxicity in C57BL/6J mouse assessed as change in body weight at 10 to 100 mg/kg/day, po administered 6 days per week for 4 weeks (reference value: 26.7 +/- 0.4 g); assay type: organism-based; set-up: route oral; conditions: in vivo
Mus musculus [19] = experiment: Neuroprotective activity in streptozotocin-induced C57BL/6J mouse diabetic neuropathy model assessed as prevention of motor neuron conduction velocity slowing at 10 to 100 mg/kg/day, po administered 6 days per week for 4 weeks; assay type: functional, organism-based; how it was run: as §2
Mus musculus [20] = experiment: Toxicity in C57BL/6J mouse sciatic nerve assessed as motor neuron conduction velocity at 10 to 100 mg/kg/day, po administered 6 days per week for 4 weeks (reference value: 35.6 +/- 1.1 m/s); assay type: organism-based; set-up: route oral; conditions: in vivo
DRG neuron [21] = experiment: Neuroprotective activity in Sprague-Dawley rat DRG neurons assessed as sprouting of neurites at 1 uM after 24 hrs by confocal microscopic analysis; assay type: functional; how it was run: as §4
DRG neuron [22] = experiment: Neuroprotective activity in Sprague-Dawley rat DRG neurons assessed as enhancement of neurite outgrowth at 0.01 to 1 uM after 24 hrs by confocal microscopic analysis; assay type: functional
How it was run: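 DRG from adult male Sprague-Dawley rats dissociated; neurons cultured in defined Hams medium. Test agent incubated 24 h, then DIC images captured by confocal microscopy. Total neurite length per neuron measured morphometrically with a Weibel grid as crosspoints per cell, relative to control neurons of the same preparation. Mean ± SEM of 6 replicate cultures; one-way ANOVA with Tukey's post hoc test.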

DRG neuron [23] = experiment: Neuroprotective activity in Sprague-Dawley rat DRG neurons assessed as enhancement of neurite outgrowth up to 1 uM after 24 hrs by confocal microscopic analysis; assay type: functional; how it was run: as §4

COc1ccccc1OC[C@H](O)CO
AUC(0-t) [1]: 0.746 µM·h
Cmax [2]: 0.44 µM
Activity (Mus musculus [3]): inactive
remaining at 1 h, 2 µM [4]: 97.4%
Activity (Mus musculus [5]): inactive
Tmax [6]: 10 min
Tmax [7]: 10 min
Activity (Mus musculus [8]): Active
remaining at 1 h, 2 µM [9]: 92.4%
Papp at 5 h [10]: 6.3 ×10⁻⁶ cm/s
Cmax [11]: 0.741 µM
Activity (DRG neuron [12]): Active
AUC(0-t) [13]: 0.737 µM·h

COc1ccccc1OCC(O)CO (racemic) [GUAIFENESIN]
Activity (Mus musculus [14]): Non-toxic
AUC(0-t) [1]: 1.91 µM·h
Cmax [2]: 5.28 µM
Activity (Mus musculus [15]): inactive
Activity (Mus musculus [16]): inactive
Activity (DRG neuron [17]): Active
Activity (Mus musculus [18]): 27.1 g
Activity (Mus musculus [19]): Active
Tmax [6]: 4.98 min
Tmax [7]: 4.98 min
Activity (Mus musculus [20]): 35.1 meter/s
Cmax [11]: 5.27 µM
Activity (DRG neuron [21]): Active
AUC(0-t) [13]: 2.73 µM·h

CCc1ccccc1OCC(O)CO (stereo not given)
Activity (DRG neuron [22]): inactive

Cc1ccccc1OCC(O)CO (racemic)
Activity (DRG neuron [22]): Active

COc1ccccc1OC[C@@H](O)CF
Activity (DRG neuron [22]): inactive

COc1ccccc1NCC(O)CO (racemic)
Activity (DRG neuron [23]): inactive

COc1ccccc1OC[C@@H](O)CO
remaining at 1 h, 2 µM [4]: 94.8%
Activity (DRG neuron [22]): inactive
remaining at 1 h, 2 µM [9]: 92.9%
Papp at 5 h [10]: 8.2 ×10⁻⁶ cm/s
